# What was measured:
# Rattus norvegicus [1] = assay: Half-maximal decrease of DOPA accumulation (no reserpine pretreatment) in the limbic system of rat brain at dose 227 uM/kg; format: functional; design: scale not given: the % may be the effect or the level left
# Procedure, shortened: (§1)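 Male Sprague-Dawley rats (200-300 g), not pretreated, received the drug sc in the neck, dissolved in saline. NSD 1015 (100 mg/kg) followed 35 min later. Dopa accumulation was measured in limbic and striatal portions. […] Statistics by Student's t test.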
# Rattus norvegicus [2] = assay: Half-maximal decrease of DOPA accumulation (no reserpine pretreatment) in the striatum of rat brain at dose 227 uM/kg; format: functional; design: scale not given: the % may be the effect or the level left; procedure, shortened: as §1
# Rattus norvegicus [3] = species: Rattus norvegicus; assay: High dose of compound giving significant reduction and increase in motor activity without pretreatment was determined; motor activity 55% of control was observed at the highest dose; format: functional
# Procedure, shortened: (§2)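 Non-pretreated male Sprague-Dawley rats received the compound sc in the neck (n = 4). They were placed singly in test cages and put into motility meters 5 min later. Motor activity was recorded over 5-35 min. The dose reported is the lowest giving a significant reduction or increase in activity, expressed as percent of controls.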
# Rattus norvegicus [4] = assay: Reduction of DOPA accumulation upon reserpine pretreatment in the corpus striatum of rat brain at a dose of 100 umol/kg; format: functional
# Procedure, shortened: (§3)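 Test drug dissolved in saline, injected sc in the neck. 30 min later, NSD 1015 100 mg/kg given. Dopa measured in brain portions (limbic, striatal) and expressed as percent reduction from control levels. Student's t test used for statistics.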
# Rattus norvegicus [5] = assay: Reduction of DOPA accumulation upon reserpine pretreatment in the limbic system of rat brain at a dose of 100 umol/kg; format: functional; procedure, shortened: as §3
# Rattus norvegicus [6] = assay: Motor activity with reserpine pretreatment at dose 53 uM/kg; format: functional
# Rattus norvegicus [7] = species: Rattus norvegicus; assay: Low dose of compound giving significant reduction and increase in motor activity without pretreatment was determined; motor activity 32% of control was observed at the lowest dose; format: functional; procedure, shortened: as §2
# Rattus norvegicus [8] = assay: Half-maximal decrease of DOPA accumulation (no reserpine pretreatment) in the limbic system of rat brain at dose 0.83 uM/kg; format: functional; design: scale not given: the % may be the effect or the level left; procedure, shortened: as §1
# Rattus norvegicus [9] = species: Rattus norvegicus; assay: Half-maximal decrease of DOPA accumulation upon reserpine pretreatment in the corpus striatum of rat brain; format: functional
# Rattus norvegicus [10] = assay: Effect on HVA level in rat brain striatum regions at a dose of 27 uM/kg sc 60 min before death; format: functional, organism-based
# Procedure, shortened: (§4)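 They were killed 60 min later. DOPAC and HVA were measured by HPLC in limbic and striatal brain portions. Values are percent of control means ± standard error of the mean.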
# Rattus norvegicus [11] = assay: (§5) Effect on DOPAC level in limbic system of rat brain at a dose of 27 uM/kg sc 60 min before death; format: functional, organism-based; procedure, shortened: as §4
# Rattus norvegicus [12] = assay: Effect on DOPAC level in rat brain striatum regions at a dose of 27 uM/kg sc 60 min before death; format: functional, organism-based; procedure, shortened: as §4
# Rattus norvegicus [13] = assay: Effect on HVA level in rat brain limbic regions at a dose of 27 uM/kg sc 60 min before death; format: functional, organism-based; procedure, shortened: as §4
# Rattus norvegicus [14] = assay: Motor activity with reserpine pretreatment at dose 13 uM/kg; format: functional
# Rattus norvegicus [15] = species: Rattus norvegicus; assay: High dose of compound giving significant reduction and increase in motor activity without pretreatment was determined; motor activity 230% of control was observed at the highest dose; format: functional; procedure, shortened: as §2
# Rattus norvegicus [16] = species: Rattus norvegicus; assay: Low dose of compound giving significant reduction and increase in motor activity without pretreatment was determined; motor activity 75% of control was observed at the lowest dose; format: functional; procedure, shortened: as §2
# Rattus norvegicus [17] = assay: Half-maximal decrease of DOPA accumulation (no reserpine pretreatment) in the striatum of rat brain at dose 0.8 uM/kg; format: functional; design: scale not given: the % may be the effect or the level left; procedure, shortened: as §1
# Rattus norvegicus [18] = assay: Half-maximal decrease of DOPA accumulation (no reserpine pretreatment) in the limbic system of rat brain at dose 0.8 uM/kg; format: functional; design: scale not given: the % may be the effect or the level left; procedure, shortened: as §1
# Rattus norvegicus [19] = assay: as §5; format: functional, organism-based; remark: listed apart in the source
# Procedure, shortened: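 Male Sprague-Dawley rats (200-300 g) got a single sc dose of 27 μmol/kg, dissolved in saline. They were killed 60 min later. DOPAC and HVA were measured by HPLC in limbic and striatal brain portions. Values are percent of control means ± standard error of the mean.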
# Rattus norvegicus [20] = assay: Motor activity with reserpine pretreatment at dose 100 uM/kg; format: functional
# Rattus norvegicus [21] = species: Rattus norvegicus; assay: […] without pretreatment was determined; motor activity 40% of control was observed at the highest dose; format: functional
# Rattus norvegicus [22] = assay: Motor activity with reserpine pretreatment at dose 265 umol/kg; format: functional
# Rattus norvegicus [23] = species: Rattus norvegicus; assay: Low dose of compound giving significant reduction and increase in motor activity without pretreatment was determined; motor activity 53% of control was observed at the lowest dose; format: functional; procedure, shortened: as §2
# Rattus norvegicus [24] = assay: Half-maximal decrease of DOPA accumulation (no reserpine pretreatment) in the limbic system of rat brain at dose 3.9 uM/kg; format: functional; design: scale not given: the % may be the effect or the level left; procedure, shortened: as §1
# Rattus norvegicus [25] = assay: Half-maximal decrease of DOPA accumulation (no reserpine pretreatment) in the striatum of rat brain at dose 0.98 uM/kg; format: functional; design: scale not given: the % may be the effect or the level left; procedure, shortened: as §1
# Rattus norvegicus [26] = assay: Motor activity with reserpine pretreatment at dose 7.0 umol/kg; format: functional
# Procedure, shortened: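 Test drug dissolved in saline, given sc in the neck (n = 4). Rats placed singly in motility meter cages immediately after dosing. Motor activity recorded as accumulated counts over 0–30 min and compared with controls.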
# Rattus norvegicus [27] = assay: Motor activity with reserpine pretreatment at dose 133 umol/kg; format: functional
# Rattus norvegicus [28] = assay: Motor activity with reserpine pretreatment at dose 213 uM/kg; format: functional
# Rattus norvegicus [29] = species: Rattus norvegicus; assay: Low dose of compound giving significant reduction and increase in motor activity without pretreatment was determined; motor activity 74% of control was observed at the lowest dose; format: functional; procedure, shortened: as §2
# Rattus norvegicus [30] = assay: Half-maximal decrease of DOPA accumulation (no reserpine pretreatment) in the limbic system of rat brain at dose 213 uM/kg; format: functional; design: scale not given: the % may be the effect or the level left; procedure, shortened: as §1
# Rattus norvegicus [31] = assay: Half-maximal decrease of DOPA accumulation (no reserpine pretreatment) in the striatum of rat brain at dose 27 uM/kg; format: functional; design: scale not given: the % may be the effect or the level left; procedure, shortened: as §1
# Rattus norvegicus [32] = species: Rattus norvegicus; assay: Low dose of compound giving significant reduction and increase in motor activity without pretreatment was determined; motor activity 58% of control was observed at the lowest dose; format: functional; procedure, shortened: as §2
# Rattus norvegicus [33] = assay: Half-maximal decrease of DOPA accumulation (no reserpine pretreatment) in the limbic system of rat brain at dose 3.7 uM/kg; format: functional; design: scale not given: the % may be the effect or the level left; procedure, shortened: as §1
# Rattus norvegicus [34] = assay: Half-maximal decrease of DOPA accumulation (no reserpine pretreatment) in the striatum of rat brain at dose 3.7 uM/kg; format: functional; design: scale not given: the % may be the effect or the level left; procedure, shortened: as §1
# Rattus norvegicus [35] = species: Rattus norvegicus; assay: High dose of compound giving significant reduction and increase in motor activity without pretreatment was determined; motor activity 92% of control was observed at the highest dose; format: functional; procedure, shortened: as §2
# Rattus norvegicus [36] = species: Rattus norvegicus; assay: Half-maximal decrease of DOPA accumulation upon reserpine pretreatment in the limbic system of rat brain; format: functional
# Rattus norvegicus [37] = assay: Motor activity with reserpine pretreatment at dose 14 umol/kg; format: functional
# Rattus norvegicus [38] = assay: Motor activity with reserpine pretreatment at dose 3.3 uM/kg; format: functional
# Rattus norvegicus [39] = species: Rattus norvegicus; assay: […] without pretreatment was determined; motor activity 137% of control was observed at the highest dose; format: functional
# Rattus norvegicus [40] = assay: Half-maximal decrease of DOPA accumulation (no reserpine pretreatment) in the limbic system of rat brain at dose 0.98 uM/kg; format: functional; design: scale not given: the % may be the effect or the level left; procedure, shortened: as §1
# Rattus norvegicus [41] = assay: Half-maximal decrease of DOPA accumulation (no reserpine pretreatment) in the striatum of rat brain at dose 0.24 uM/kg; format: functional; design: scale not given: the % may be the effect or the level left; procedure, shortened: as §1
# Rattus norvegicus [42] = species: Rattus norvegicus; assay: Low dose of compound giving significant reduction and increase in motor activity without pretreatment was determined; motor activity 41% of control was observed at the lowest dose; format: functional; procedure, shortened: as §2
smiles,measurement,setting,value
Oc1cccc([C@@H]2CCCNC2)c1,Control,Rattus norvegicus [1],50%
same,Control,Rattus norvegicus [2],44%
same,Dose,Rattus norvegicus [3],227 µM/kg
same,Reduction,Rattus norvegicus [4],26%
same,Reduction,Rattus norvegicus [5],19%
CCCCN1CCC[C@@H](c2cccc(O)c2)C1,Accumulated counts,Rattus norvegicus [6],63
same,Dose,Rattus norvegicus [7],3.7 µM/kg
same,Control,Rattus norvegicus [8],84%
same,ED50,Rattus norvegicus [9],0.77 µmol/kg
same,Level,Rattus norvegicus [10],142
same,Level,Rattus norvegicus [11],91
same,Level,Rattus norvegicus [12],118
same,Level,Rattus norvegicus [13],103
CCCN1CCC[C@H](c2cccc(O)c2)C1,Accumulated counts,Rattus norvegicus [14],78
same,Dose,Rattus norvegicus [15],213 µM/kg
same,Dose,Rattus norvegicus [16],1.6 µM/kg
same,Control,Rattus norvegicus [17],81%
same,Control,Rattus norvegicus [18],86%
same,ED50,Rattus norvegicus [9],1.3 µmol/kg
same,Level,Rattus norvegicus [10],45
same,Level,Rattus norvegicus [12],63
same,Level,Rattus norvegicus [13],52
same,Level,Rattus norvegicus [19],59
CN1CCC[C@@H](c2cccc(O)c2)C1,Accumulated counts,Rattus norvegicus [20],36
same,Dose,Rattus norvegicus [21],227 µM/kg
same,Control,Rattus norvegicus [1],48%
same,Control,Rattus norvegicus [2],51%
same,ED50,Rattus norvegicus [9],10 µmol/kg
Oc1cccc([C@H]2CCCNC2)c1,Accumulated counts,Rattus norvegicus [22],47
same,ED50,Rattus norvegicus [9],14 µmol/kg
CC(C)N1CCC[C@H](c2cccc(O)c2)C1,Accumulated counts,Rattus norvegicus [6],49
same,Dose,Rattus norvegicus [23],0.2 µM/kg
same,Control,Rattus norvegicus [24],77%
same,Control,Rattus norvegicus [25],85%
same,ED50,Rattus norvegicus [9],13 µmol/kg
same,Level,Rattus norvegicus [10],89
same,Level,Rattus norvegicus [12],74
same,Level,Rattus norvegicus [13],80
same,Level,Rattus norvegicus [19],70
Oc1cccc([C@@H]2CCCN(CCc3ccccc3)C2)c1,Accumulated counts,Rattus norvegicus [26],71
same,ED50,Rattus norvegicus [9],0.13 µmol/kg
CN1CCC[C@H](c2cccc(O)c2)C1,Accumulated counts,Rattus norvegicus [27],88
same,ED50,Rattus norvegicus [9],2.9 µmol/kg
CCCN1CCC[C@@H](c2cccc(O)c2)C1 [PRECLAMOL],Accumulated counts,Rattus norvegicus [28],12
same,Dose,Rattus norvegicus [21],213 µM/kg
same,Dose,Rattus norvegicus [29],0.8 µM/kg
same,Control,Rattus norvegicus [30],95%
same,Control,Rattus norvegicus [31],147%
same,ED50,Rattus norvegicus [9],1.7 µmol/kg
same,Level,Rattus norvegicus [10],162
same,Level,Rattus norvegicus [11],114
same,Level,Rattus norvegicus [12],145
same,Level,Rattus norvegicus [13],100
CCCCN1CCC[C@H](c2cccc(O)c2)C1,Accumulated counts,Rattus norvegicus [6],180
same,Dose,Rattus norvegicus [32],3.7 µM/kg
same,Control,Rattus norvegicus [33],72%
same,Control,Rattus norvegicus [34],76%
same,Dose,Rattus norvegicus [35],53 µM/kg
same,ED50,Rattus norvegicus [9],2.2 µmol/kg
same,ED50,Rattus norvegicus [36],2.3 µmol/kg
same,Level,Rattus norvegicus [10],52
same,Level,Rattus norvegicus [11],55
same,Level,Rattus norvegicus [12],58
same,Level,Rattus norvegicus [13],52
Oc1cccc([C@H]2CCCN(CCc3ccccc3)C2)c1,Accumulated counts,Rattus norvegicus [37],26
same,ED50,Rattus norvegicus [9],6.9 µmol/kg
CC(C)N1CCC[C@@H](c2cccc(O)c2)C1,Accumulated counts,Rattus norvegicus [38],38
same,Dose,Rattus norvegicus [39],13 µM/kg
same,Control,Rattus norvegicus [40],74%
same,Control,Rattus norvegicus [41],76%
same,ED50,Rattus norvegicus [9],0.45 µmol/kg
same,Level,Rattus norvegicus [10],68
same,Level,Rattus norvegicus [11],60
same,Level,Rattus norvegicus [12],81
same,Level,Rattus norvegicus [13],51
same,Dose,Rattus norvegicus [42],0.2 µM/kg
CN1CCc2cccc3c2[C@H]1Cc1ccc(O)c(O)c1-3 [APOMORPHINE],ED50,Rattus norvegicus [9],0.22 µmol/kg
same,ED50,Rattus norvegicus [36],0.19 µmol/kg

# From ChEMBL document CHEMBL1122697, “Resolved 3-(3-hydroxyphenyl)-N-n-propylpiperidine and its analogues: central dopamine receptor activity” (1984)
